Measurements gathered from unrelated publications.
Lines come from different studies, so protocols differ.

| SMILES | test system | setting | half-life |
| --- | --- | --- | --- |
| CC(C)Oc1c(NC(=O)c2ccc(NC(=O)[C@H](CC(N)=O)NC(=O)c3ccc(NC(=O)c4ccc(C#N)cc4)cc3)cc2)ccc(C(=O)Nc2ccc(C(=O)O)cc2)c1O | male CD-1 mouse, plasma | subcutaneous, 5 mg/kg, single dose | 1.65 h |
| COc1ccc(NC(=O)N2CCCCN3[C@H](CO)[C@H](c4ccc(C#Cc5ccccc5)cc4)[C@@H]3C2)cc1 | mouse, plasma | intravenous | 3 h |
| [Cl-].c1csc([I+]c2cccs2)c1 | mouse, plasma | intraperitoneal, 6 mg/kg | 0.08 h |
| COc1ccc(C[C@@H](C(=O)NO)n2cc(CNS(=O)(=O)c3ccc(-c4ccccc4)s3)nn2)cc1 | female CD-1 mouse, plasma | intraperitoneal, 50 mg/kg | 0.5 h |
| NC[C@@H]1O[C@H](O[C@H]2[C@@H](O)[C@H](O[C@@H]3[C@@H](O)[C@H](N)C[C@H](N)[C@H]3O[C@H]3O[C@H](CO)[C@@H](O)[C@H](O)[C@H]3N)O[C@@H]2CO)[C@H](N)[C@@H](O)[C@@H]1O | male BALB/c mouse, plasma | intravenous, 15 mg/kg | 2.6 h |
| CNC(=O)c1cc(OC)cc2c(N3CCc4c(cc(Cn5ccnc5)cc4-c4cn(C)nc4C(F)(F)F)C3=O)ccnc12 | male CD-1 mouse, plasma | intravenous, 3 mg/kg | 1.1 h |
| CNCCN(C)c1cc(C#N)cc(CCc2cc(C)cc(N)n2)c1 | male BALB/c mouse, brain | intravenous, 2 mg/kg | 24.8 h |
| CCc1cc(C(=O)NC)c2nccc(N3CCc4c(cc(Cn5ccnc5)cc4-c4cn(C)nc4C(F)(F)F)C3=O)c2c1 | male CD-1 mouse, plasma | oral, 150 mg/kg | 1.6 h |
| Cc1nc(-c2cnc(NC(C)C)n(C)c2=O)ccc1Oc1ccnc(-c2cnn(C)c2)c1 | female mouse, plasma | oral, 7.5 mg/kg, single dose | 14 h |
| Cc1ccc2cncc(N3CCc4c(cc(Cn5ccnc5)cc4-c4cn(C)nc4C(F)(F)F)C3=O)c2c1 | male CD-1 mouse, plasma | oral, 50 mg/kg | 2 h |
| Cc1cc(NC(=O)c2cccc3cc(-c4cccc5[nH]nc(N)c45)ccc23)ccc1F | male CD-1 mouse, plasma | oral, 10 mg/kg | 2.15 h |
| O=C(Nc1ccc(C(F)(F)F)cc1)N1CCC(Cc2cccc(Oc3ccc(C(F)(F)F)cn3)c2)CC1 | male Swiss mouse, blood | oral, 1 mg/kg | 5.1 h |
| CCOc1ccc(Cc2cc([C@@H]3O[C@H](CO)[C@@H](O)[C@H](O)[C@H]3O)ccc2Cl)cc1 | male C57BL/6 mouse, plasma | intravenous, 1 mg/kg | 3.4 h |
| O=C(Nc1ccc(Cl)c(Cl)c1)c1ccc(N2CCNCC2)c([N+](=O)[O-])c1 | male mouse, plasma | intravenous, 3 mg/kg | 3.6 h |
| CNC(=O)c1cc(Oc2ccc(NC(=O)Nc3ccc(Cl)c(C(F)(F)F)c3)c(F)c2)ccn1 | male mouse, plasma | oral, 10 mg/kg, single dose | 14.9 h |
| CCc1ccc(Cc2cc([C@@H]3O[C@H](CO)[C@@H](O)[C@H](O)[C@H]3O)cc3c2CCC3)cc1 | male C57BL/6 mouse, plasma | oral, 1 mg/kg | 3 h |

| SMILES | test system | setting | half-life |
| --- | --- | --- | --- |
| COc1nc(-c2cc(C)c(N[C@@H](C)c3cc(F)cc(F)c3)nn2)ccc1-n1cnc(C)c1 | male CD-1 mouse, plasma | oral, 5 mg/kg, single dose | 7.1 h |
| Cc1noc(-c2ccc(CSCCC(=O)O)cc2)c1NC(=O)O[C@H](C)c1ccccc1Cl | mouse, plasma | intravenous, 5 mg/kg | 0.49 h |
| CC[C@H](C)[C@@H]1NC(=O)[C@@](C)(NC(=O)[C@H](CCCNC(=N)N)NC(=O)[C@H](CC(C)C)NC(=O)[C@@H](NC(=O)[C@H](CCC(N)=O)NC(=O)[C@H](CC(C)C)NC(C)=O)[C@@H](C)O)CCCC=CCCC[C@@](C)(C(=O)N[C@@H](CC(C)C)C(=O)N[C@@H](Cc2ccc3ccccc3c2)C(N)=O)NC(=O)[C@H](CCCNC(=N)N)NC(=O)[C@H](CCC(N)=O)NC1=O | male BALB/c mouse, plasma | intravenous, 15 mg/kg | 1.8 h |
| Cn1cnc2c(F)c(Nc3ccc(Br)cc3Cl)c(C(=O)NOCCO)cc21 | nude mouse, liver | oral, 5 mg/kg, single dose, tumour-bearing | 3.5 h |
| NCC1CCN(c2nc(-c3ccncc3)nc3sc4c(c23)CCCC4)CC1 | female CD-1 mouse, plasma | oral, 20 mg/kg | 7.8 h |
| NC(=S)NN=Cc1ncccc1N | female C57BL/6 mouse, plasma | intravenous, 20 mg/kg | 1.08 h |
| COc1ccc(C(O)COc2ccc(-c3csc(-c4ccc(OCC(O)c5ccc(OC)c(OC)c5)cc4)n3)cc2)cc1OC (centres unmarked) | C57BL/6 mouse, plasma | oral, 30 mg/kg | 4.3 h |
| CCc1cc(OC)c2nccc(N3CCc4c(cc(Cn5ccnc5)cc4-c4cn(C)nc4C(F)(F)F)C3=O)c2c1 | male CD-1 mouse, plasma | oral, 150 mg/kg | 1.6 h |
| CNC(=O)[C@H](Cc1c[nH]cn1)NC(=O)CN(CCCc1ccccc1)CC(=O)O | male C57BL/6 mouse, plasma | intraperitoneal, 30 mg/kg | 0.15 h |
| CC(C)(C)c1ccc(O)c(CN(Cc2cc(C(C)(C)C)ccc2O)C2CCC(NC(N)=O)CC2)c1 (centres unmarked) | male C57BL/6 mouse, plasma | oral, 10 mg/kg, single dose | 2.7 h |
| COc1ccc2nccc(N3CCc4c(cc(Cn5ccnc5)cc4-c4cn(C)nc4C(F)(F)F)C3=O)c2c1 | male CD-1 mouse, plasma | intravenous, 3 mg/kg | 0.7 h |
| CCCc1c(C2CCCCN2CCN2CCOCC2)[nH]c2cc(OC(F)(F)F)ccc12 (centres unmarked) | male mouse, plasma | oral, 30 mg/kg | 11 h |
| CC=Cc1ccc(O)c(OC)c1 | mouse, brain | intranasal, 100 mg/kg | 0.294 h |
| CN1CCC[C@H](CN2c3ccccc3Sc3ccccc32)C1.Cl | mouse, plasma | intraperitoneal, 32 mg/kg, single dose | 2.82 h |
| OC[C@H]1O[C@@H](c2ccc(Cl)c(Cc3ccc(O[C@H]4CCOC4)cc3)c2)[C@H](O)[C@@H](O)[C@@H]1O | CD-1 mouse, plasma | intravenous, 5 mg/kg | 0.16 h |
| COc1cc2c(Nc3ccc(Cl)c(Cl)c3F)ncnc2cc1OC[C@@H]1C[C@@H]2CN(C)C[C@@H]2C1 | FVB mouse, brain | oral, 70 mg/kg, single dose | 13.3 h |
